The test system of assay [1] is Cavia porcellus. Nature of the assay: In vivo bronchodilator effect on histamine-induced bronchospasm in anaesthetized guinea pigs at 10 ug intravenous dose. Type of assay: functional.
For assay [2], the system named is Cavia porcellus. Nature of the assay: In vivo bronchodilator effect on histamine-induced bronchospasm in anaesthetized guinea pigs at 50 ug intravenous dose. Type of assay: functional.
Assay [3] deals with Cavia porcellus. Nature of the assay: In vivo bronchodilator effect on histamine-induced bronchospasm in anaesthetized guinea pigs at 20 ug intravenous dose. Type of assay: functional.
The species entered for assay [4] is Cavia porcellus. Nature of the assay: Inhibition of superoxide O2-generation from guinea pig peritoneal eosinophils. Type of assay: functional. In a few lines: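 Guinea pig peritoneal eosinophils (10^6/well) were incubated for 45 min at 37 °C in HBSS with p-iodonitrotetrazolium violet (0.5 mg/mL). Superoxide was measured as SOD-inhibitable dye reduction: cells were pelleted and dissolved overnight at room temperature in DMSO/0.6 M HCl, and absorbance was read at 492 nm.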

Assay [5] can be described thus: Inhibitory potency against pig aortic PDE III. Further details: species or system Sus scrofa. In a few lines:
(§1)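 Pig aortic PDE isozymes were separated by DEAE-trisacryl anion-exchange chromatography. PDE III was assayed in the presence of rolipram (10 µM) and PDE IV in the presence of siguazodan (10 µM) to exclude cross-contamination.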

Assay [6] concerns the target T1, Phosphodiesterase 4 (Homo sapiens, UniProt P27815+Q08499+Q07343+Q08493). Nature of the assay: Inhibition of solubilized eosinophil PDE IV. Type of assay: protein assay, Cavia porcellus.
Assay [7] has as its system Cavia porcellus. Nature of the assay: In vivo bronchodilator effect on histamine-induced bronchospasm in anaesthetized guinea pigs at 100 ug intravenous dose. Type of assay: functional.
For assay [8], the target named is T1, Phosphodiesterase 4. Nature of the assay: Inhibition of guinea pig PDE IV. In kind it is protein assay, Cavia porcellus. The note with it: target entry is the homologue from another species.
Assay [9] concerns the target Phosphodiesterase 1 (Sus scrofa). Nature of the assay: Inhibitory potency against pig aortic PDE I.
The next assay has as its target T2, Phosphodiesterase 4A (Sus scrofa, UniProt O77823).
T2 sequence (O77823 whole entry): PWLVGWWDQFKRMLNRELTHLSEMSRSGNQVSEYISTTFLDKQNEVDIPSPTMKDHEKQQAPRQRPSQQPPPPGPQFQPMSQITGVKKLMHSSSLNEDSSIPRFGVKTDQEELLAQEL
Nature of the assay: Inhibitory potency against pig aortic PDE IV. In a few lines: as §1

For assay [10], the system named is Cavia porcellus. Nature of the assay: In vivo bronchodilator effect on histamine-induced bronchospasm in anaesthetized guinea pigs at 200 ug intravenous dose. Type of assay: functional.

A value given as a limit tells only on which side of the number the result lay.

Regarding `COc1ccc(C2CNC(=O)C2)cc1OC1CCCC1` (configuration not stated) [ROLIPRAM], the Duration in the assay with Cavia porcellus [1] came out at 15 min; in the assay with Cavia porcellus [2] it was 38 min; in the assay on Cavia porcellus [3] it was 29 min. The Reduction in the assay on Cavia porcellus [1] came to 15%; in the assay on Cavia porcellus [2], 58%; in the assay on Cavia porcellus [3] it was 48%. Moreover, it took 0.16 µM to reach half-maximal inhibition in the assay filed under Cavia porcellus [4] (IC50).
Consider `COc1ccc(C(=O)Nc2ccccc2Cl)cc1OC1CCCC1`, for which the IC50 (as a rule, the point on the concentration scale where inhibition reaches its midpoint) in assay [5] is over 200 µM; against Phosphodiesterase 4 [6] it was 0.051 µM; against Phosphodiesterase 4 [8], 0.186 µM; in [9], over 200 µM; in the assay listed under Cavia porcellus [4] it was 0.45 µM; at Phosphodiesterase 4A, 0.19 µM. In addition, the Duration in the assay on Cavia porcellus [7] came to 27 min. In addition, the Reduction in the assay on Cavia porcellus [7] worked out at 43%.
Take `COc1ccc(C(=O)Nc2c(C)cccc2C)cc1OC1CCCC1`: the IC50 in [5] is over 200 µM; at Phosphodiesterase 4 [6] it was 0.065 µM; at Phosphodiesterase 4 [8], 0.106 µM; in the assay listed under Cavia porcellus [4] it was 0.17 µM; at Phosphodiesterase 4A it was 0.1 µM. In the assay with Cavia porcellus [7], this molecule displayed a Duration of 16 min. In the assay with Cavia porcellus [7], this molecule displayed a Reduction of 24%.
`COc1ccc(C(=O)Nc2c(Cl)cncc2Cl)cc1OC1CC2CCC1C2` (racemic): the IC50 was 0.0005 µM on Phosphodiesterase 4 [6], 0.0014 µM on Phosphodiesterase 4 [8], 0.022 µM in the assay filed under Cavia porcellus [4] and 0.001 µM on Phosphodiesterase 4A. Moreover, the values for the Duration in the assay with Cavia porcellus [7] and in the assay on Cavia porcellus [2] were 59 min and 29 min, respectively. Moreover, the Reduction in the assay with Cavia porcellus [7] is listed as 80%; in the assay with Cavia porcellus [2], 35%.
With `COc1ccc(C(=O)Nc2c(Cl)cncc2Cl)cc1OC1CCCC1`, the Reduction with Cavia porcellus [1] is 36%; with Cavia porcellus [2], 78%; in the assay with Cavia porcellus [3], 56%. Also, the IC50 in the assay filed under Cavia porcellus [4] came out at 0.024 µM.
As for `COc1ccc(C(=O)Nc2c(Cl)cccc2Cl)cc1OC1CCCC1`, the IC50 is over 1000 µM in [5]; 0.005 µM on Phosphodiesterase 4 [6]; 0.023 µM at Phosphodiesterase 4 [8]; 0.53 µM in the assay listed under Cavia porcellus [4]; 0.023 µM on Phosphodiesterase 4A. The Duration was found to be 34 min in the assay on Cavia porcellus [7] and 30 min in the assay with Cavia porcellus [10]. In addition, the Reduction amounted to 48% in the assay on Cavia porcellus [7] and 55% in the assay with Cavia porcellus [3].
`COc1ccc(C(=O)Nc2c(F)cccc2F)cc1OC1CCCC1`: the IC50 is over 1000 µM in assay [5]; 0.018 µM on Phosphodiesterase 4 [6]; 0.066 µM against Phosphodiesterase 4 [8]; over 1000 µM in assay [9]; 0.58 µM in the assay filed under Cavia porcellus [4]; 0.07 µM at Phosphodiesterase 4A. Besides, the Duration in the assay on Cavia porcellus [7] is given as 18 min; in the assay with Cavia porcellus [10], 48 min. In addition, the Reduction is 29% in the assay with Cavia porcellus [7] and 54% in the assay with Cavia porcellus [3].
Take `COc1ccc(C(=O)Nc2c(Cl)c[n+]([O-])cc2Cl)cc1OC1CCCC1`: the IC50 at Phosphodiesterase 4 [6] was determined as 0.002 µM; on Phosphodiesterase 4 [8], 0.0023 µM; in the assay listed under Cavia porcellus [4], 0.3 µM; on Phosphodiesterase 4A, 0.002 µM. The figures for the Duration in the assay with Cavia porcellus [7] and in the assay on Cavia porcellus [2] were 39 min and 18 min, respectively. The Reduction amounted to 54% in the assay on Cavia porcellus [7] and 45% in the assay with Cavia porcellus [2].
With `COc1ccc(C(=O)Nc2ccncc2Cl)cc1OC1CCCC1`, the IC50 on Phosphodiesterase 4 [6] was found to be 0.002 µM; against Phosphodiesterase 4 [8], 0.016 µM; in the assay listed under Cavia porcellus [4], 0.03 µM; at Phosphodiesterase 4A it was 0.016 µM. This molecule also gave a Duration with Cavia porcellus [10] of 15 min. Moreover, the Reduction with Cavia porcellus [3] is reported as 26%.
`COc1ccc(C(=O)Nc2ccccc2)cc1OC1CCCC1`: the IC50 is over 1000 µM in assay [5]; 0.145 µM at Phosphodiesterase 4 [6]; 2.566 µM on Phosphodiesterase 4 [8]; over 10 µM in the assay listed under Cavia porcellus [4]; 2.6 µM against Phosphodiesterase 4A. In the assay on Cavia porcellus [10], the Duration is given as 6 min. Further, in the assay on Cavia porcellus [3], the Reduction came to 32%.
Take `CCCCOc1cc(C(=O)Nc2c(Cl)cncc2Cl)ccc1OC`: the IC50 at Phosphodiesterase 4 [6] came out at 0.0025 µM; at Phosphodiesterase 4 [8], 0.0085 µM; in the assay listed under Cavia porcellus [4], 0.48 µM; on Phosphodiesterase 4A, 0.008 µM. Moreover, the figures for the Duration in the assay with Cavia porcellus [7] and in the assay on Cavia porcellus [10] were 34 min and 32 min, respectively. In addition, the Reduction with Cavia porcellus [7] stood at 52%; in the assay with Cavia porcellus [3], 78%.

Source of the values: ChEMBL document CHEMBL1127531, “Selective type IV phosphodiesterase inhibitors as antiasthmatic agents. The syntheses and biological activities of 3-(cyclopentyloxy)-4-methoxybenzamides and analogues” (J Med Chem, 1994).
